Data as given in ChEMBL document CHEMBL1140214, “Antitumor activity of new substituted 3-(5-imidazo[2,1-b]thiazolylmethylene)-2-indolinones and 3-(5-imidazo[2,1-b]thiadiazolylmethylene)-2-indolinones: selectivity against colon tumor cells and effect on cell cycle-related events” (2008).

Columns and labels:
[1] = Antitumor activity against human ovarian cancer cells after 48 hrs by SRB assay; format: functional, Cancer cell lines
In short: (§1)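 NCI 60-cell panel two-stage screen: a single-dose pass at 10^-5 M, then five-dose testing for active compounds. Compounds were dissolved in DMSO and tested at five 10-fold dilutions, the highest 10^-4 M (10^-3 M in some cases). Results are given as the negative log molar concentration at three end points: pGI50, pTGI (total growth inhibition) and pLC50. Means are panel-subtype averages.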

[2] = Antitumor activity against human renal cancer cells after 48 hrs by SRB assay; format: functional, Cancer cell lines; settings: for TGI: read-out: pTGI (converted); in short: as §1
[3] = Antitumor activity against human Breast cancer cells after 48 hrs by SRB assay; format: functional, Cancer cell lines; settings: for GI50 / TGI: Homo sapiens, Cancer cell lines, 48 h; for TGI: read-out: pTGI (converted); in short: as §1
[4] = Antitumor activity against human Colon cancer cells after 48 hrs by SRB assay; format: functional, Cancer cell lines; settings: for TGI: read-out: pTGI (converted); in short: as §1
[5] = Antitumor activity against human prostate cancer cells after 48 hrs by SRB assay; format: functional, Cancer cell lines; settings: for GI50 / TGI: Homo sapiens, Cancer cell lines, 48 h; for TGI: read-out: pTGI (converted); in short: as §1
[6] = Antitumor activity against human CNS cancer cells after 48 hrs by SRB assay; format: functional, Cancer cell lines; settings: for TGI: read-out: pTGI (converted); in short: as §1
[7] = tested on: Melanoma cell; test: Antitumor activity against human Melanoma cells after 48 hrs by SRB assay; format: functional; settings: for TGI: read-out: pTGI (converted); in short: as §1
[8] = tested on: Leukemia cell; test: Antitumor activity against human Leukemia cells after 48 hrs by SRB assay; format: functional; settings: for GI50 / TGI: Homo sapiens, Leukemia cell, 48 h; for TGI: read-out: pTGI (converted); in short: as §1
[9] = tested on: NSCLC; test: Antitumor activity against human NSCLC cells after 48 hrs by SRB assay; format: functional; settings: for GI50 / TGI: Homo sapiens, NSCLC, 48 h; for TGI: read-out: pTGI (converted); in short: as §1
[10] = Homo sapiens, Cancer cell lines, 48 h
[11] = Homo sapiens, Cancer cell lines, 48 h, read-out: pGI50 (converted)
[12] = Homo sapiens, Melanoma cell, 48 h, read-out: pGI50 (converted)
[13] = Homo sapiens, Melanoma cell, 48 h

Row | SMILES | GI [1] [µM] | GI50 [1, 10] [µM] | GI [2] [µM] | GI50 [2, 10] [µM] | GI [3] [µM] | GI50 [3] [µM] | TGI [3] [µM] | GI [4] [µM] | GI50 [4, 10] [µM] | GI [5] [µM] | GI50 [5] [µM] | GI50 [6] [µM] | GI50 [6, 11] [µM] | TGI [6, 10] [µM] | GI50 [7] [µM] | GI50 [7, 12] [µM] | TGI [7, 13] [µM] | GI [8] [µM] | GI50 [8] [µM] | GI [9] [µM] | other results
1 | Cc1nn2c(/C=C3/C(=O)Nc4ccc(Cl)cc43)c(C)nc2s1 | 52.48 | 52.5 | 56.23 | 56.2 | 28.18 | 28.2 | 83.2 | 14.13 | 14.1 | 43.65 | 43.7 | 29.51 | 29.5 | 97.7 | 41.69 | 41.7 | 97.7 | 14.13 | 14.1 | 53.7 | TGI [8]: 81.3 µM; GI50 [9]: 53.7 µM; TGI [9]: 89.1 µM
2 | Cc1cn2c(/C=C3/C(=O)N(C)c4ccc(Cl)cc43)c(C)nc2s1 | 3.8 | 3.8 | 6.03 | 6.03 | 6.76 | 6.76 | 33.1 | 2.69 | 2.69 | 1 | 1 | 3.16 | 3.16 | 28.8 | 5.5 | 5.5 | 63.1 | 1.45 | 1.45 | 7.94 | TGI ([1]; Homo sapiens, Cancer cell lines, 48 h, read-out: pTGI (converted)): 44.7 µM; TGI [2, 10]: 61.7 µM; LC50 (50% lethal concentration) [4, 10]: 83.2 µM; TGI [4, 10]: 38 µM; TGI [5]: 4.37 µM; LC50 [6, 10]: 79.4 µM; TGI [8]: 11.7 µM; GI50 [9]: 7.94 µM; TGI [9]: 41.7 µM
3 | Cc1nn2c(/C=C3/C(=O)Nc4ccccc43)c(-c3ccc(Cl)cc3)nc2s1 | 25.7 | 25.7 | 17.78 | 17.8 | 16.98 | 17 | 42.7 | 18.62 | 18.6 | 12.3 | 12.3 | 3.24 | 3.24 | 16.6 | 19.95 | 20 | 35.5 | 17.78 | 17.8 | 19.05 | LC50 (concentration killing 50% of cells) [2, 10]: 46.8 µM; TGI [2, 10]: 33.1 µM; TGI [4, 10]: 44.7 µM; TGI [5]: 32.4 µM; LC50 [6, 10]: 38.9 µM; CC50 ([7]; Homo sapiens, Melanoma cell, 48 h, read-out: pLC50 (the source's name) (converted)): 47.9 µM; GI50 [9]: 19.1 µM; TGI [9]: 45.7 µM
